Compounds with a hit are over-represented: about 5.9% of the library has one in this group of screens.
H69AR growth 86K = blocks growth of human H69AR lung tumor cells; hit rate 6% among 85,000; viability, % at 10 µM; H69AR lung tumor viability, ATP luminescence, 72 h; hits give low values;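 active = viability at or below 40%; inactive = viability above 40%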;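 note: multidrug resistant small cell line overexpressing MRP-1 efflux transporter; 100% = mean luminescence of untreated control wells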
MT1-MMP txn act = MT1-MMP promoter transcription activation. HT1080 MT1-MMP promoter luciferase reporter, luminescence, overnight; hits give high values. activation factor at 10 µM. hit rate 0.16% among 86,000. AID 750;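 active = activation factor of at least 2 for MT1-MMP transcription at 10 µM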
HUVEC prolif 384 = inhibitors of human endothelial cell proliferation | HUVEC proliferation, CellTiter-Glo luminescence, 72 h; hits give low values | hit rate 1.1% among 86,000 | viability, % at 10 µM (by protocol);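 active = viability at or below 30%; inactive = viability above 30%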;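 note: 100% = median luminescence of DMSO-only cell control wells on each plate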
Fibroblast inh = blocks proliferation of human lung fibroblasts. LL 47 human lung fibroblast viability, ATP luminescence; hits give low values. hit rate 1.1% among 85,000. viability, % at 10 µM;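 active = viability at or below 50% in the single dose screen; inactive = viability above 50%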;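 note: compound exposure lasted 72 h before the ATP readout; 100% = median luminescence of untreated cell-only wells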
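Assay system: human lung fibroblast line LL 47, low passage. Input: 1,150 fibroblasts seeded per well. Times: overnight cell rest, 72 h compound treatment at 37 °C. Evaluation: % viability of median cell-only signal. Technique: luminescent ATP detection, CellTiter-Glo. Control set: cell-only wells, no compound.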
PTK2B oligo ant = blocks oligomerization of human Pyk2 in cells; hit rate 0.83% among 99,000; z-score (the deposit names both 25 µM and 10 µM); Q293 cells, Pyk2 FERM NanoBiT luminescence; hits give low values; Q14289;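 active = Z-score of -3 or lower, scaled per plate to the spread of control and sample wells; inactive = z-score above -3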;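 note: negative z-score means lost luminescence so less FERM oligomerization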
Jurkat tox 60K = cytotoxic compounds reducing Jurkat cell viability | inhibition, % at 4 µM | Jurkat E6.1 viability, ATP luminescence, 48 h | hit rate 1.2% among 56,000 | AID 463;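 active = inhibition above the mean inhibition of all tested compounds plus 3 SD, cut at about 28% in these data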
* marks the source's active call; other numbers are inactive results; . = no result shown.

SMILES	H69AR growth 86K	MT1-MMP txn act	HUVEC prolif 384	Fibroblast inh	PTK2B oligo ant	Jurkat tox 60K
Cc1cc(C)n(-c2ccc(C(=O)Nc3ccc(S(=O)(=O)NCc4ccco4)cc3)cc2)n1	64.9	0.9	58.0	87.2	-2.29	64.9*
COCCNC(=O)c1cc2c(=O)n3cccc(C)c3nc2n1C	26.9*	1.1	51.5	73.3	.	-2.3
Cc1ccc(OCCN2CCN(C(=O)CCC(=O)Nc3nnc(C(C)C)s3)CC2)cc1	91.5	1.2	93.7	94.6	1.86	55.2*
C/C(=C\C(=O)c1ccncc1)Nc1ccccc1O	23.3*	1.1	108.2	93.7	-0.27	18.8
CCOc1ccc(OCC)c(NC(=O)CCn2c(=O)oc3ccccc32)c1	.	1.2	.	.	-0.43	-6.5
O/N=C/c1ccc(OCC(O)COc2ccc(/C=N/O)cc2)cc1	44.1	1.1	83.8	98.8	0.97	.
O=C(COc1ccc(S(=O)(=O)N2CCOCC2)cc1)Nc1ccc(Cl)c(C(F)(F)F)c1	25.0*	0.6	52.2	58.9	-0.38	23.1
CCN(CC)c1ccc(C2Nc3cccc4cccc(c34)N2)c(O)c1	19.2*	1.7	73.6	96.8	-1.58	.
FC(F)(F)c1nc(-c2ccncc2)ncc1-c1nnnn1-c1ccccc1	.	.	.	.	0.52	.
COc1ccc(N(CC(=O)Nc2cccc(C)c2)S(=O)(=O)c2c(C)n[nH]c2C)cc1	99.5	1.2	85.8	97.0	-2.79	-3.5
O=C(Nc1ccc2c(c1)OCCO2)c1cc(-c2ccccc2)nc2ccccc12	.	.	.	.	-1.88	.
O=c1oc2ccccc2n1CSC1=NCCS1	20.6*	1.3	53.5	85.0	1.33	11.6
O=C(Nc1cccc(Cl)c1)N1CCN2C(=O)c3ccccc3C12c1ccccc1 (centres undefined)	84.5	1.2	82.3	81.9	-3.2*	.
Cc1cc2cc(CN(Cc3ccco3)C(=O)C3CCCCC3)c(=O)[nH]c2cc1C	15.8*	1.2	88.0	78.4	0.16	-2.9
CCOC(=O)c1sc(NC(=O)CN(CC(C)C)CC(C)C)c(C(=O)OCC)c1C	.	.	.	.	-0.84	.
Cc1noc(C)c1CSc1nc2sc3c(c2c(=O)n1C)CCCC3	73.4	0.8	52.0	86.5	-1.24	.
COc1ccc(C2C(C(=O)c3ccco3)=C(O)C(=O)N2Cc2cccnc2)cc1OC (centres undefined)	93.3	1.1	95.1	99.8	0.41	3.2
COc1ccc(-c2c/c(=N\c3nc(-c4ccccc4)c(C)s3)c3ccccc3o2)cc1O	30.6*	0.5	34.1	39.8*	-2.09	.
Cc1ccc(S(=O)(=O)N2CCC(C(=O)N/N=C/c3cccnc3)CC2)cc1	.	.	.	.	0.46	.
CCc1ccc2[nH]c(=O)c(CN(Cc3ccccc3)Cc3nnnn3Cc3ccco3)cc2c1	20.7*	1.1	82.3	92.3	0.23	5.5
CCN=c1sc(C(=O)NCCc2ccccc2)cc(=O)n1CC	9.9*	1	58.8	86.6	-1.7	18.8
Cc1onc(-c2c(F)cccc2Cl)c1C(=O)Nc1nc2ccccc2[nH]1	33.3*	.	84.3	71.5	-1.04	.
COc1ccc(OC)c(N=C(C)C2=C(O)COC2=O)c1	21.9*	1.1	86.2	88.8	-0.18	.
COc1ccc(C(c2nnnn2Cc2ccccc2)N2CCN(c3nc4ccccc4s3)CC2)cc1OC (centres undefined)	95.1	1.1	100.6	96.8	-3.82*	.
O=c1c2c(nc3cc(-c4cccc(Cl)c4)[nH]n13)CCC2	79.1	2*	66.0	93.5	-0.06	.
SMILES	H69AR growth 86K	MT1-MMP txn act	HUVEC prolif 384	Fibroblast inh	PTK2B oligo ant	Jurkat tox 60K
O=C(CSc1nnc(-c2cccnc2)n1-c1ccccc1)Nc1ccccn1	93.7	1.1	89.6	105.7	-0.34	0.1
COc1ccc(-c2n[nH]c(C(F)(F)F)c2-c2cc3ccccc3o2)c(O)c1	10.7*	1	12.5*	78.9	-1.82	.
Cc1csc(NC(=O)CSc2nsc(SCC(=O)Nc3nc(C)cs3)c2C#N)n1	.	1.6	.	.	-4.41*	.
O=C(CN1CCN(S(=O)(=O)c2ccc(Br)cc2)CC1)Nc1ccc(F)cc1	1.6*	1.1	92.5	99.0	-0.15	3.2
COc1cc(NCCCCCCCN)c2ncccc2c1	101.9	0.9	3.1*	22.7*	-1.07	.
CC(CN1CCOCC1)C(=O)c1ccccc1 (centres undefined)	111.0	1	95.1	107.0	-0.02	.
CC(=O)Nc1ccccc1Nc1cc(C#N)c(C#N)cc1[N+](=O)[O-]	85.8	1	96.8	110.7	-0.12	.
CCNC(=O)c1cc2c(=O)n3cccc(C)c3nc2n1C	86.9	1	99.8	106.8	.	0.6
Cc1ccc(Cl)cc1N1CCN(C(=O)C2CCN(S(=O)(=O)c3c(C)nn(C)c3C)CC2)CC1	25.0*	1	62.9	90.3	0.19	7.0
Cc1c(Br)c([N+](=O)[O-])nn1C(C)C(=O)NCc1cccnc1 (centres undefined)	80.1	1.2	89.4	104.3	0.97	.
COCCn1nnnc1C(c1ccccc1OC)N1CCN(c2ccccc2F)CC1 (centres undefined)	95.1	1.4	115.6	101.9	-2.81	1.9
CSC1=Nc2sc3c(c2C2=NCCN12)CC(C)(C)OC3	.	1.1	.	.	.	.
O=C1c2ccccc2NC(c2ccccn2)N1c1ccccc1F (centres undefined)	93.8	1.2	96.3	97.0	-0.54	.
CC(C)c1noc2ncc(C(=O)c3cc(Cl)cc(Cl)c3O)cc12	77.6	.	54.9	101.1	-1.52	.
CCOC(=O)c1nnc(-c2ccccc2)nc1Sc1c(Cl)cccc1Cl	1.9*	1.2	68.1	89.5	0.55	.
c1ccc(C(c2nnnn2Cc2ccco2)N2CCN(c3nc4ccccc4s3)CC2)cc1 (centres undefined)	85.2	1.2	79.1	104.7	-1.98	.
O=C(NCc1ccco1)C(c1ccc(F)cc1)N(CC1CCCO1)C(=O)Cn1nnc2ccccc21 (centres undefined)	103.2	1	98.5	105.3	1.11	-4.8
COC(=O)[C@@]1(Cc2ccccc2)[C@H]2c3cc(C(=O)N(C)C)n(Cc4ccc(O)c(OC)c4)c3C[C@H]2CN1C(=O)c1ccccc1	.	1.1	.	.	.	.
CC(C)c1ccc(C2C3CSCC=C3C(C#N)=C(N)C2(C#N)C#N)cc1 (centres undefined)	1.4*	1.4	6.8*	86.1	.	.
COc1cccc(CNC(=O)C2CCC(CNS(=O)(=O)c3cccc4nsnc34)CC2)c1 (centres undefined)	73.0	.	100.9	97.1	.	.
CCOC(=O)c1nnc(-c2ccc(C)cc2)nc1Sc1ccc(Cl)cc1	3.3*	1.1	68.8	73.8	1.1	.
O=C(Nc1nc(-c2ccccn2)cs1)c1ncc(Cl)c(Cl)c1Cl	69.9	1.1	52.2	86.3	1.24	.
Cc1nc2c3cc(Cl)ccc3n(CCN3CCCCC3)c2s1	26.0*	0.6	46.5	49.0*	-0.83	.
O=[N+]([O-])c1cc(-c2cnc3ccccc3n2)ccc1Oc1ccc(F)cc1	.	.	.	.	-0.11	.
COC(=O)[C@@]1(Cc2ccc(OC)cc2)[C@H]2c3cc(C(=O)N4CCCC4)n(CCc4ccccn4)c3C[C@H]2CN1C(=O)c1ccccc1	.	1.1	.	.	.	.
CCOC(=O)CSc1nsc(SCC(=O)OCC)c1C#N	95.9	1.1	61.6	84.7	0.3	.

Assay outcomes as filed in PubChem.
